One data set has as its system Serratia marcescens. Description: Antibacterial activity against Serratia marcescens ATCC 13880 assessed as inhibition of cell growth by broth-microdilution method. Format: functional. An outline of the steps: (§1)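 Strains were held at −80 °C and subcultured twice on tryptic soy agar for 24–48 h at 30 °C. MIC was read by CLSI broth microdilution in Mueller–Hinton II broth, with and without the efflux-pump inhibitor PAβN (20 µg mL⁻¹). Both sets contained 1 mM MgSO₄. A ≥4-fold MIC drop with PAβN was taken as significant.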

The subject of another data set is Burkholderia cepacia. Description: Antibacterial activity against Burkholderia cepacia ATCC 25416 assessed as inhibition of cell growth by broth-microdilution method. Format: functional. Background: Dilution methods test growth across graded concentrations, often in twofold steps.
The test system of data set [1] is Stenotrophomonas maltophilia. The data set is described as follows: Antibacterial activity against Stenotrophomonas maltophilia ATCC 13637 assessed as inhibition of cell growth by broth-microdilution method. The data set is classed as functional. Summed up: as §1
Data set [2] relates to Stenotrophomonas maltophilia. Description: Antibacterial activity against Stenotrophomonas maltophilia ATCC 12714 assessed as inhibition of cell growth by broth-microdilution method. Format: functional. Summed up:
as §1

The next data set relates to Klebsiella pneumoniae. Description: Antibacterial activity against Klebsiella pneumoniae ATCC 13883 assessed as inhibition of cell growth by broth-microdilution method. The data set is classed as functional. An outline of the steps:
as §1

The test system of the next data set is Bacillus subtilis. The data set is described as follows: Antibacterial activity against Bacillus subtilis ATCC 6633 assessed as diameter of inhibition zone by CLSI based disc-diffusion method. Format: functional. Summed up:
(§2)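 Strains were stored at −80 °C, then subcultured twice on tryptic soy agar for 24–48 h at 30 °C before the disc-diffusion test. The result was recorded as the inhibition-zone diameter.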
For orientation: A growth-free zone around the sample is the usual read-out of agar diffusion tests.

Another data set has as its system Acinetobacter baumannii. Description: Antibacterial activity against Acinetobacter baumannii ATCC 19606 assessed as inhibition of cell growth by broth-microdilution method. The data set is classed as functional. Summed up:
as §1

In the next data set the test system is Enterobacter cloacae. The data set is described as follows: Antibacterial activity against Enterobacter cloacae DSM 6234 assessed as inhibition of cell growth by broth-microdilution method. Format: functional. Summed up: as §1
Data set [3] concerns Staphylococcus aureus. The data set is described as follows: Antibacterial activity against methicillin-resistant Staphylococcus aureus ATCC 43300 assessed as diameter of inhibition zone by CLSI based disc-diffusion method. Format: functional. Summed up: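 Disc-diffusion on standard strain subcultured twice on tryptic soy agar (24–48 h, 30 °C) after storage at −80 °C; inhibition zone diameter read; linezolid disc (0.03 mg) as reference.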

The test system of a further data set is Proteus mirabilis. The data set is described as follows: Antibacterial activity against Proteus mirabilis ATCC 12453 assessed as inhibition of cell growth by broth-microdilution method. The data set is classed as functional. Summed up:
as §1

The test system of the next data set is Pseudomonas aeruginosa. The data set is described as follows: Antibacterial activity against Pseudomonas aeruginosa ATCC […] assessed as inhibition of cell growth by broth-microdilution method. Format: functional. Summed up: as §1
For another data set, the system named is Escherichia coli. Description: Antibacterial activity against Escherichia coli ATCC 25922 assessed as inhibition of cell growth by broth-microdilution method. Format: functional. Summed up:
as §1

The subject of data set [4] is Enterococcus faecium. Description: Antibacterial activity against Enterococcus faecium ATCC 6057 assessed as diameter of inhibition zone by CLSI based disc-diffusion method. The data set is classed as functional. Summed up:
as §2

In data set [5] the test system is Enterococcus faecium. Description: Antibacterial activity against Enterococcus faecium ATCC 6057 assessed as inhibition of microbial growth by broth-microdilution method. Format: functional. Summed up:
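Stocks were kept at −80 °C and subcultured twice on tryptic soy agar (24–48 h, 30 °C). MIC came from CLSI broth microdilution in Mueller–Hinton II broth, using agents dissolved in DMSO. The top tested concentration was lowered to 200, 100 or 50 µg mL⁻¹ for agents that precipitated in the medium above those levels.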

In the next data set the test system is Enterococcus faecalis. The data set is described as follows: Antibacterial activity against Enterococcus faecalis ATCC 29212 assessed as diameter of inhibition zone by CLSI based disc-diffusion method. The data set is classed as functional. An outline of the steps:
as §2

The nature of data set [6]: Selectivity ratio of IC50 for cytotoxicity against human MRC5 cells assessed as inhibition of cell growth to MIC for antibacterial activity against methicillin-resistant Staphylococcus aureus NMI 664 K assessed as inhibition of microbial growth by broth-microdilution method. The data set is classed as toxicity, cell-based.
For data set [7], the system named is Staphylococcus aureus. The data set is described as follows: Bactericidal activity against methicillin-resistant Staphylococcus aureus NMI 1712 K assessed as inhibition of microbial growth by CLSI based microdilution method. Format: functional.
The nature of data set [8]: Selectivity ratio of IC50 for cytotoxicity against human MRC5 cells assessed as inhibition of cell growth to MIC for antibacterial activity against methicillin-resistant Staphylococcus aureus ATCC 43300 assessed as inhibition of microbial growth. The data set is classed as toxicity, cell-based.
Data set [9] is described as follows: Selectivity ratio of IC50 for cytotoxicity against human MRC5 cells assessed as inhibition of cell growth to MIC for antibacterial activity against methicillin-resistant Staphylococcus aureus NMI 1991 K assessed as inhibition of microbial growth by broth-microdilution method. Format: toxicity, cell-based.
Data set [10] in a line: Selectivity ratio of IC50 for cytotoxicity against human MRC5 cells assessed as inhibition of cell growth to MIC for antibacterial activity against methicillin-resistant Staphylococcus aureus NMI 2541 K assessed as inhibition of microbial growth by broth-microdilution method. The data set is classed as toxicity, cell-based.
The nature of data set [11]: Selectivity ratio of IC50 for cytotoxicity against human MRC5 cells assessed as inhibition of cell growth to MIC for antibacterial activity against methicillin-resistant Staphylococcus aureus NMI 1712 K assessed as inhibition of microbial growth by broth-microdilution method. Format: toxicity, cell-based.
Data set [12] in a line: Selectivity ratio of IC50 for cytotoxicity against human MRC5 cells assessed as inhibition of cell growth to MIC for antibacterial activity against methicillin-resistant Staphylococcus aureus NMI 1576 K assessed as inhibition of microbial growth by broth-microdilution method. Format: toxicity, cell-based.
In data set [13] the test system is Staphylococcus aureus. Description: Bactericidal activity against methicillin-resistant Staphylococcus aureus NMI 2541 K assessed as inhibition of microbial growth by CLSI based microdilution method. The data set is classed as functional.
The subject of data set [14] is Staphylococcus epidermidis. The data set is described as follows: Antibacterial activity against Staphylococcus epidermidis ATCC 12228 assessed as diameter of inhibition zone by CLSI based disc-diffusion method. Format: functional. Summed up:
as §2

As to `C[Si]1(C)OB(O)c2ccc(SC3CC(=O)NC3=O)c(F)c21` (stereo not given), the MIC (with Serratia marcescens; in the data set on Burkholderia cepacia; in [1]; in [2]; in the data set on Klebsiella pneumoniae; in the data set with Acinetobacter baumannii) was more than 25 µg/mL each time. Further, the MIC with Enterobacter cloacae, in the data set on Proteus mirabilis, in the data set with Pseudomonas aeruginosa and with Escherichia coli was more than 25 µg/mL throughout. In addition, the “diameter of the inhibition zone (DIZ)” value in the data set on Bacillus subtilis was 24 mm; with Staphylococcus aureus [3], 22 mm.

`CC(=O)CCSc1c(F)cc2c(c1F)[Si](C)(C)OB2O`: the “diameter of the inhibition zone (DIZ)” value in the data set with Enterococcus faecium [4] is 21 mm; in the data set with Staphylococcus aureus [3], 19 mm; in the data set on Enterococcus faecalis it was 19 mm. Moreover, the MIC – broadly, the lowest concentration that inhibits growth of the organism – in the data set with Enterococcus faecium [5] is 12.5 µg/mL.

Consider `C[Si]1(C)OB(O)c2cc(F)c(SCCC#N)c(F)c21`, for which the selectivity ratio in data set [6], in [8], in data set [9], in [10], in data set [11] and in data set [12] was 11.2 throughout. Also, the figures for the “diameter of the inhibition zone (DIZ)” value in the data set with Bacillus subtilis and in the data set on Staphylococcus aureus [3] were 23 mm and 19 mm, respectively. The MBC (usually the lowest tested concentration that kills the bacteria rather than only halting them) in the data set on Staphylococcus aureus [7] is 12.5 µg/mL.

`C[Si]1(C)OB(O)c2cc(F)c(SC3CC(=O)NC3=O)c(F)c21` (stereo not given): the selectivity ratio worked out at 13.4 in data set [6]; 13.4 in [8]; 13.4 in [9]; 13.4 in [10]; 13.4 in data set [11]; 26.8 in data set [12]. Moreover, the MIC (in the data set with Serratia marcescens; in the data set with Burkholderia cepacia; in [1]; in [2]; in the data set on Klebsiella pneumoniae; in the data set with Acinetobacter baumannii) was more than 25 µg/mL throughout. Moreover, the MIC in the data set with Enterobacter cloacae, with Proteus mirabilis, in the data set with Pseudomonas aeruginosa and with Escherichia coli was more than 25 µg/mL throughout. In addition, the “diameter of the inhibition zone (DIZ)” value with Bacillus subtilis is 27 mm; in the data set with Staphylococcus aureus [3], 23 mm.

Take `CCOP(=O)(OCC)Sc1c(F)cc2c(c1F)[Si](C)(C)OB2O`: the selectivity ratio in data set [6], in data set [8], in data set [9], in data set [10], in data set [11] and in [12] was more than 32 each time. Moreover, the “diameter of the inhibition zone (DIZ)” value in the data set with Enterococcus faecium [4] is 11 mm; in the data set with Bacillus subtilis it was 24 mm; in the data set with Staphylococcus aureus [3] it was 27 mm; in the data set on Enterococcus faecalis it was 11 mm; in [14], 20 mm. Also, the MBC with Staphylococcus aureus [13] is more than 12.5 µg/mL.

The values are drawn from ChEMBL document CHEMBL5532704, “Exploiting thiol-functionalized benzosiloxaboroles for achieving diverse substitution patterns - synthesis, characterization and biological evaluation of promising antibacterial agents” (RSC Med Chem, 2024).
